Data on 23 molecules can be found in PMC10209631 (RSC Advances, 2023).

One series relates to HepG2. Put plainly: Antiproliferative activity. In kind it is cell-based. The settings on record: Homo sapiens, HepG2, 48 h, read-out: antiproliferative activity IC50, HepG2.
The subject of series [1] is normal fibroblasts (WI-38). Put plainly: Cytotoxicity. Particulars: for IC50: read-out: IC50, normal fibroblasts WI-38; for selectivity index (SI): SI = WI-38 IC50/IC50 against cancer cells; for toxicity to the normal fibroblasts (in words): WI-38 versus cancer cells.
Series [2] relates to MCF-7 cells. Kind of series: Cell cycle analysis. In kind it is cell-based, human. Particulars: MCF7, IC50 concentration, 48 h.
The subject of series [3] is MCF-7 cells. Put plainly: Apoptosis assay by annexin V-PI. In kind it is cell-based, human. Particulars: MCF7, IC50 concentration, 48 h; for necrotic cells (upper left quadrant, UL): DMSO 0.1%. In short, it runs like this: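 MCF-7 cells seeded at 1 × 10⁵ cells per mL and held overnight at 37 °C, 5% CO₂. Test compound or DMSO added in fresh medium for 48 h. Cells trypsinized, washed twice in PBS, and stained 15 min with annexin V-FITC plus propidium iodide in binding buffer. Flow cytometry scored early apoptotic (LR), late apoptotic (UR) and necrotic (UL) quadrants.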

Like-named read-outs stand apart in the source and are kept apart here.

Broadly, the IC50 is the point on the concentration scale where inhibition reaches its midpoint. Consider `Nc1nnc(NC(=O)c2ccccc2)s1` [Compound 2, N-(5-Amino-1,3,4-thiadiazol-2-yl)benzamide], for which the half-maximal inhibitory concentration (IC50) with HepG2 was 14.1 ± 1.5 µM; in series [1] (Homo sapiens, WI-38, 48 h), 17.6 ± 4.1 µM. Besides, in series [1], the “selectivity index (SI)” value is 1.0.

Regarding `N#CCC(=O)Nc1nnc(NC(=O)c2ccccc2)s1` [Compound 3, N-(5-(2-Cyanoacetamido)-1,3,4-thiadiazol-2-yl)benzamide], the IC50 with HepG2 was found to be 31.3 ± 5.1 µM; in series [1] (Homo sapiens, WI-38, 48 h) it was 37.4 ± 2.5 µM. The “selectivity index (SI)” value in series [1] was 1.2.

As to `N=c1oc2ccccc2cc1C(=O)Nc1nnc(NC(=O)c2ccccc2)s1` [Compound 4, N-(5-Benzamido-1,3,4-thiadiazol-2-yl)-2-imino-2H-chromene-3-carboxamide], the IC50 in the series with HepG2 is 48.5 ± 2.9 µM; in series [1] (Homo sapiens, WI-38, 48 h), 29.4 ± 2.2 µM. Moreover, in series [1], the “selectivity index (SI)” value came out at 1.3. The “toxicity to the normal fibroblasts (in words)” value (shortened to “toxicity”) in series [1] is recorded as “toxic to the normal fibroblasts”.

`O=C(Nc1nnc(NC(=O)c2cc3ccccc3oc2=O)s1)c1ccccc1` [Compound 5, N-(5-Benzamido-1,3,4-thiadiazol-2-yl)-2-oxo-2H-chromene-3-carboxamide]: the IC50 with HepG2 is 63.9 ± 8.9 µM; in series [1] (Homo sapiens, WI-38, 48 h), 91.2 ± 4.6 µM. Further, the “selectivity index (SI)” value in series [1] was found to be 1.5.

Consider `COc1ccc(C=C(C#N)C(=O)Nc2nnc(NC(=O)c3ccccc3)s2)cc1` [Compound 6b, N-(5-(2-Cyano-3-(4-methoxyphenyl)acrylamido)-1,3,4-thiadiazol-2-yl)benzamide], for which the IC50 in the series on HepG2 amounted to 15.9 ± 1.3 µM. For the same molecule, the “sub-G1 percent of cells” value in the series with MCF-7 cells [2] (DMSO 7.4%) is given as 53.6%. In addition, in the series with MCF-7 cells [3], the “induction of apoptosis (in words)” value is given as “did not induce apoptosis” and the “necrotic cells (upper left quadrant, UL)” value is reported as 12.5%. Moreover, the IC50 in series [1] (Homo sapiens, WI-38, 48 h) stood at 50.4 ± 0.9 µM. For the same molecule, the “selectivity index (SI)” value in series [1] turned out to be 4.9.

As to `N#CC(=Cc1ccc(Cl)cc1Cl)C(=O)Nc1nnc(NC(=O)c2ccccc2)s1` [Compound 7a, N-(5-(2-Cyano-3-(2,4-dichlorophenyl)acrylamido)-1,3,4-thiadiazol-2-yl)benzamide], the IC50 in the series with HepG2 came out at 6.34 ± 0.9 µM. Further, the IC50 in series [1] (Homo sapiens, WI-38, 48 h) worked out at 9.18 ± 3.6 µM. Further, in series [1], the “selectivity index (SI)” value is recorded as 1.5 and the “toxicity” value is given as “toxic to the normal fibroblasts”.

For the molecule `N#CC(=Cc1ccc(Cl)cc1)C(=O)Nc1nnc(NC(=O)c2ccccc2)s1` [Compound 7b, N-(5-(3-(4-Chlorophenyl)-2-cyanoacrylamido)-1,3,4-thiadiazol-2-yl)benzamide], the IC50 worked out at 14.7 ± 2.1 µM in the series with HepG2 and 42.1 ± 2.7 µM in series [1] (Homo sapiens, WI-38, 48 h). Further, the “selectivity index (SI)” value in series [1] worked out at 2.4.

Turning to `N#CC(=Cc1ccco1)C(=O)Nc1nnc(NC(=O)c2ccccc2)s1` [Compound 7c, N-(5-(2-Cyano-3-(furan-2-yl)acrylamido)-1,3,4-thiadiazol-2-yl)benzamide], the IC50 in the series on HepG2 came to 16.3 ± 1.8 µM; in series [1] (Homo sapiens, WI-38, 48 h) it was 22.6 ± 3 µM. Moreover, in series [1], the “selectivity index (SI)” value was 0.8.

`N#CC(=Cc1cccs1)C(=O)Nc1nnc(NC(=O)c2ccccc2)s1` [Compound 7d, N-(5-(2-Cyano-3-(thiophen-2-yl)acrylamido)-1,3,4-thiadiazol-2-yl)benzamide]: the IC50 in the series on HepG2 was 66.1 ± 3.5 µM; in series [1] (Homo sapiens, WI-38, 48 h) it was 12.3 ± 1.2 µM. The “selectivity index (SI)” value in series [1] came out at 0.4. Also, the “toxicity” value in series [1] is given as “toxic to the normal fibroblasts”.

As to `N#CC(=Cc1ccc([N+](=O)[O-])cc1)C(=O)Nc1nnc(NC(=O)c2ccccc2)s1` [Compound 7e, N-(5-(2-Cyano-3-(4-nitrophenyl)acrylamido)-1,3,4-thiadiazol-2-yl)benzamide], the IC50 with HepG2 was 56.3 ± 7.8 µM; in series [1] (Homo sapiens, WI-38, 48 h), 23.4 ± 3.6 µM. Moreover, the “selectivity index (SI)” value in series [1] was 0.4.

`COc1cc(C=C(C#N)C(=O)Nc2nnc(NC(=O)c3ccccc3)s2)ccc1O` [Compound 7f, N-(5-(2-Cyano-3-(4-hydroxy-3-methoxyphenyl)acrylamido)-1,3,4-thiadiazol-2-yl)benzamide]: the IC50 was determined as 21.3 ± 3.7 µM in the series with HepG2 and 14.5 ± 0.3 µM in series [1] (Homo sapiens, WI-38, 48 h). In series [1], the “selectivity index (SI)” value worked out at 0.9.

For the molecule `Cc1cc(C)n(-c2nnc(NC(=O)c3ccccc3)s2)c(=O)c1C#N` [Compound 9, N-(5-(3-Cyano-4,6-dimethyl-2-oxopyridin-1(2H)-yl)-1,3,4-thiadiazol-2-yl)benzamide], the IC50 stood at 39.1 ± 2.7 µM in the series on HepG2 and 50.4 ± 0.9 µM in series [1] (Homo sapiens, WI-38, 48 h). The “selectivity index (SI)” value in series [1] is 2.5.

For `Cc1cc(-c2ccccc2)n(-c2nnc(NC(=O)c3ccccc3)s2)c(=O)c1C#N` [Compound 10, N-(5-(3-Cyano-4-methyl-2-oxo-6-phenylpyridin-1(2H)-yl)-1,3,4-thiadiazol-2-yl)benzamide], the IC50 with HepG2 was 19.4 ± 1.5 µM; in series [1] (Homo sapiens, WI-38, 48 h), greater than 100 µM. Also, in series [1], the “selectivity index (SI)” value was found to be 1.7.

With `N#CC(C(=O)Nc1nnc(NC(=O)c2ccccc2)s1)=C1SC(=O)CN1c1ccccc1` [Compound 12, N-(5-(2-Cyano-2-(5-oxo-3-phenylthiazolidin-2-ylidene)acetamido)-1,3,4-thiadiazol-2-yl)benzamide], the IC50 in the series with HepG2 was 69.5 ± 6.5 µM; in series [1] (Homo sapiens, WI-38, 48 h), greater than 100 µM.

Regarding `N#CC(C(=O)Nc1nnc(NC(=O)c2ccccc2)s1)=C1SCCN1c1ccccc1` [Compound 14, N-(5-(2-Cyano-2-(3-phenylthiazolidin-2-ylidene)acetamido)-1,3,4-thiadiazol-2-yl)benzamide], the IC50 is greater than 100 µM in the series with HepG2 and 53.8 ± 3.4 µM in series [1] (Homo sapiens, WI-38, 48 h). Moreover, the “selectivity index (SI)” value in series [1] is given as 0.8.

Take `N#Cc1c(Nc2ccccc2)n2nc(NC(=O)c3ccccc3)sc2nc1=O` [Compound 15, N-(6-Cyano-7-oxo-5-(phenylamino)-7H-[1,3,4]thiadiazolo[3,2-a]pyrimidin-2-yl)benzamide]: the IC50 in the series on HepG2 was 16.8 ± 1.7 µM; in series [1] (Homo sapiens, WI-38, 48 h), 19.4 ± 1.5 µM. Besides, the “selectivity index (SI)” value in series [1] is recorded as 1.4.

Take `N#CC(C(=O)Nc1nnc(NC(=O)c2ccccc2)s1)C(=S)Nc1ccccc1` (centres unmarked) [Compound 16, N-(5-(2-Cyano-3-(phenylamino)-3-thioxopropanamido)-1,3,4-thiadiazol-2-yl)benzamide]: the IC50 in the series on HepG2 turned out to be 14.7 ± 2.3 µM; in series [1] (Homo sapiens, WI-38, 48 h) it was 85.9 ± 1.9 µM. Also, the “selectivity index (SI)” value in series [1] stood at 4.1.

Regarding `CSC(SC)=C(C#N)C(=O)Nc1nnc(NC(=O)c2ccccc2)s1` [Compound 17, N-(5-(2-Cyano-3,3-bis(methylthio)acrylamido)-1,3,4-thiadiazol-2-yl)benzamide], the IC50 was found to be 12.5 ± 1 µM in the series with HepG2 and 81.2 ± 4.1 µM in series [1] (Homo sapiens, WI-38, 48 h). In addition, the “selectivity index (SI)” value in series [1] stood at 6.0.

As to `N#CC(C(=O)Nc1nnc(NC(=O)c2ccccc2)s1)=C1Nc2ccccc2N1` [Compound 18, N-(5-(2-Cyano-2-(1,3-dihydro-2H-benzo[d]imidazole-2-ylidene)acetamido)-1,3,4-thiadiazol-2-yl)benzamide], the IC50 was 47.3 ± 8.2 µM in the series with HepG2 and greater than 100 µM in series [1] (Homo sapiens, WI-38, 48 h). The “selectivity index (SI)” value in series [1] worked out at 1.5.

In the case of `N#CC(C(=O)Nc1nnc(NC(=O)c2ccccc2)s1)=C1Nc2ccccc2O1` [Compound 19, N-(5-(2-(Benzo[d]oxazol-2(3H)-ylidene)-2-cyanoacetamido)-1,3,4-thiadiazol-2-yl)benzamide], the IC50 is 19.4 ± 1.5 µM with HepG2 and 60.3 ± 3.7 µM in series [1] (Homo sapiens, WI-38, 48 h). Further, the “cells arrested at G2/M” value in the series with MCF-7 cells [2] (DMSO 4.6%) is 23.3%. Further, the “necrotic cells (upper left quadrant, UL)” value in the series on MCF-7 cells [3] is on record as 15%. Also, the “early apoptosis (lower-right quadrant, LR)” value in the series with MCF-7 cells [3] (DMSO 3.2%) amounted to 15%. For the same molecule, the “selectivity index (SI)” value in series [1] is 6.1.

In the case of `N#CC(C(=O)Nc1nnc(NC(=O)c2ccccc2)s1)=C1Oc2cccnc2O1` [Compound 20, N-(5-(2-([1,3]dioxolo[4,5-b]pyridin-2-ylidene)-2-cyanoacetamido)-1,3,4-thiadiazol-2-yl)benzamide], the IC50 amounted to 29.6 ± 3.1 µM in the series on HepG2 and 42.7 ± 2.7 µM in series [1] (Homo sapiens, WI-38, 48 h). Besides, the “selectivity index (SI)” value in series [1] is recorded as 1.5.

As to `COc1cccc2c1C(=O)c1c(O)c3c(c(O)c1C2=O)C[C@@](O)(C(=O)CO)C[C@@H]3O[C@H]1C[C@H](N)[C@H](O)[C@H](C)O1` [DOX, Doxorubicin, reference compound], the IC50 in the series with HepG2 was determined as 4.5 ± 0.2 µM.

In the case of “N-(5-(2-Cyano-2-(4,6-dioxo-1-phenylpiperidin-2-ylidene)acetamido)-1,3,4-thiadiazol-2-yl)benzamide [Compound 13]”, the “selectivity index (SI)” value in series [1] was found to be 0.5. Also, in series [1] (MTT, 48 h, mean ±SEM, three independent experiments), the IC50 turned out to be 23.6 ± 3.2 µM.
